Experimental data published in ChEMBL document CHEMBL4387709, “Discovery of Quinoline Analogues as Potent Antivirals against Enterovirus D68 (EV-D68)” (J Med Chem, 2019).

Experiments:
[1] = Selectivity index, ratio of CC50 for human RD cells to EC50 for Enterovirus D68 US/KY/14-18953 infected in human RD cells; type: toxicity, cell-based; conditions: read-out: Ratio CC50/EC50
RD = test: Cytotoxicity against human RD cells after 3 days by neutral red dye-based photometric method; type: cell-based; conditions: rd, 72 h
enterovirus D68 = test: Antiviral activity against Enterovirus D68 US/KY/14-18953 infected in human RD cells assessed as inhibition of virus-induced cytopathic effect incubated for 5 mins under shaking condition and measured after 3 days by neutral red dye-based photometric method; type: functional, organism-based; conditions: Enterovirus D, US/KY/14-18953, RD
Method in brief: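 RD cells seeded one day ahead to ~90% confluence, PBS (Mg/Ca) wash, infected at ~MOI 0.01 with EV-D68 in DMEM/2% FBS/30 mM MgCl2 at 33 °C, 5% CO2. Compounds and 1% P/S added after 1 h. Plates shaken ~5 min, held 3 days, viable cells stained with neutral red (66 µg/ml), A540 read. EC50 from dose-response fits, triplicates.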

Compound | selectivity ratio [1] | CC50 (RD) [µM] | EC50 (enterovirus D68) [µM]
CC(C)Oc1cc(C(=O)NCCN(C)C)c2ccccc2n1 | 22.6 | 38.5 | 1.7
CC(C)Oc1cc(C(=O)NCCN2CCCC2)c2ccccc2n1 | 21.7 | 36.9 | 1.7
CCN(CC)CCNC(=O)c1cc(-c2ccsc2)nc2ccccc12 | 46.9 | 46.9 | 1
CCN(CC)CCNC(=O)c1cc(-c2ccncc2)nc2ccccc12 | 26.3 | 174 | 6.6
CCOc1cc(C(=O)NCCN(CC)CC)c2ccccc2n1 | 27.9 | 165 | 5.9
CCC(C)Oc1cc(C(=O)NCCN(CC)CC)c2ccccc2n1 (centres undefined) | 5.6 | 15.7 | 2.8
CCN(CC)CCNC(=O)c1cc(-c2cnc(N(C)C)nc2)nc2ccccc12 | 3 | 74.2 | 24.6
CCOCCOc1cc(C(=O)NCCN(CC)CC)c2ccccc2n1 | 11.8 | 144 | 12.2
CCN(CC)CCNC(=O)c1cc(-c2ccnn2C)nc2ccccc12 | 3.7 | 133 | 36.3
Cc1ccc2c(c1)c1c3n2CCNC3CCC1 (centres undefined) | – | 19 | 8.4
CCN(CC)CCNC(=O)c1cc(-c2ccc3c(c2)OCCO3)nc2ccccc12 | 5.5 | 49.9 | 9
CC(C)Oc1cc(C(=O)N2CCN(C)CC2)c2ccccc2n1 | – | > 300 | > 100
CN(C)CCCNC(=O)c1cc(-c2cccs2)nc2ccccc12 | 57.9 | 40.5 | 0.7
CCCOc1cc(C(=O)NCCN(CC)CC)c2ccccc2n1 | 9.5 | 46.7 | 4.9
NNC(=O)c1cc(-c2cccs2)nc2ccccc12 | > 8.4 | > 100 | 11.9
CN(C)c1ccc(NC(=O)c2cc(-c3ccccc3)nc3ccccc23)cc1 | > 3.5 | > 350 | > 100
CCN(CC)CCNC(=O)c1cc(-c2ccc(OC)cc2)nc2ccccc12 | 13.2 | 31.6 | 2.4
CC(C)Oc1cc(C(=O)NCCCN(C)C)c2ccccc2n1 | 10.7 | 122 | 11.4
O=C(NCCCn1ccnc1)c1cc(-c2cccs2)nc2ccccc12 | 6.3 | 55.7 | 8.9

Compound | selectivity ratio [1] | CC50 (RD) [µM] | EC50 (enterovirus D68) [µM]
CN(C)CCNC(=O)c1cc(-c2ccccc2)nc2ccc(Cl)cc12 | 11.9 | 14.3 | 1.2
CCN(CC)CCNC(=O)c1cc(OC)nc2ccccc12 | > 4.8 | > 250 | 52.5
CCN(CC)CCNC(=O)c1cc(-c2ccc(COC)cc2)nc2ccccc12 | 2.7 | 46.6 | 17.4
CCN(CC)CCNC(=O)c1cc(-c2ccn[nH]2)nc2ccccc12 | 6.8 | 132 | 19.4
CCN(CC)CCNC(=O)c1cc(-c2cccs2)nc2ccccc12 | 62.3 | 37.4 | 0.6
CCN(CC)CCNC(=O)c1cc(-c2ccccc2)nc2ccc(F)cc12 | 19.2 | 24.9 | 1.3
CC(C)Oc1cc(C(=O)NCCN2CCOCC2)c2ccccc2n1 | > 14.3 | > 250 | 17.5
CN(C)CCCNC(=O)c1cc(-c2ccccc2)nc2ccccc12 | 12.8 | 44.9 | 3.5
CC(C)Oc1cc(C(=O)NC2CCN(C)CC2)c2ccccc2n1 | 5.7 | 101 | 17.8
NNC(=O)c1cc(-c2ccccc2)nc2ccccc12 | > 3 | > 300 | 100
N=C(N)NC(=O)c1cc(-c2ccccc2)nc2ccccc12 | > 7.2 | > 250 | 34.7
CCN(CC)CCNC(=O)c1cc(-c2ccc3c(c2)CCO3)nc2ccccc12 | 18.4 | 29.5 | 1.6
CCN(CC)CCNC(=O)c1cc(-c2ccc(-c3ccccc3)cc2)nc2ccccc12 | – | 9.8 | > 10
CCN(CC)CCNC(=O)c1cc(-c2ccccc2)nc2ccccc12 | 56.4 | 45.1 | 0.8
CCN(CC)CCNC(=O)c1cc(-c2cccc(OC)c2)nc2ccccc12 | 22.8 | 36.5 | 1.6
CN(C)CCNC(=O)c1cc(-c2ccccc2)nc2ccc(F)cc12 | 64.7 | 38.8 | 0.6
CC(C)Oc1cc(C(=O)NCCN)c2ccccc2n1 | 42.5 | 149 | 3.5
O=C(NC1CN2CCC1CC2)c1cc(-c2ccccc2)nc2ccccc12 (centres undefined) | 13.3 | 46.5 | 3.5
CCN(CC)CCNC(=O)c1cc(-c2ccccc2OC)nc2ccccc12 | 5.5 | 75.9 | 13.9

Compound | selectivity ratio [1] | CC50 (RD) [µM] | EC50 (enterovirus D68) [µM]
CCN(CC)CCNC(=O)c1cc(OCC2CC2)nc2ccccc12 | 5.4 | 38.5 | 7.1
CCN(CC)CCNC(=O)c1cc(OC(C)C)nc2ccccc12 | 44.5 | 111 | 2.5
CCN(CC)CCCNC(=O)c1cc(-c2ccccc2)nc2ccccc12 | 4.7 | 45.4 | 9.6
CCN(CC)CCNC(=O)c1cc(OCC(F)(F)F)nc2ccccc12 | 9.5 | 33.1 | 3.5
CCN(CC)CCNC(=O)c1cc(OC2CCCC2)nc2ccccc12 | 1.7 | 11.7 | 6.8
CCN(CC)CCNC(=O)c1cc(-c2cnc(OC)nc2)nc2ccccc12 | 2 | 174 | 87.6
CCN(CC)CCNC(=O)c1cc(/C=C/c2ccccc2)nc2ccccc12 | 14.4 | 11.5 | 0.8
CCN(CC)CCNC(=O)c1cc(-c2c(C)noc2C)nc2ccccc12 | – | 129 | > 50
CCN(CC)CCNC(=O)c1cc(-c2ccccc2)nc2ccc(Cl)cc12 | 7.1 | 13.5 | 1.9
CCN(CC)CCNC(=O)c1cc(-c2ccccc2)nc2ccc(OC)cc12 | 2.2 | 27.5 | 12.3
CCN(CC)CCNC(=O)c1cc(OCc2ccccc2)nc2ccccc12 | 12.3 | 13.5 | 1.1
CCN(CC)CCNC(=O)c1cc(-c2ccc(Cl)s2)nc2ccccc12 | 7.6 | 6.1 | 0.8
O=C(NCCN1CCCC1)c1cc(-c2ccccc2)nc2ccccc12 | 117 | 46.7 | 0.4
CCC(CC)Oc1cc(C(=O)NCCN(CC)CC)c2ccccc2n1 | – | 9.5 | > 10
CC(C)Oc1cc(C(=O)NCCN2CCN(C)CC2)c2ccccc2n1 | 3.4 | 88.8 | 25.9
CCN(CC)CCNC(=O)c1cc(-c2cnn(C)c2)nc2ccccc12 | – | 251 | > 100
COc1ccc2nc(-c3ccccc3)cc(C(=O)NCCN(C)C)c2c1 | 3.9 | 31.8 | 8.1
CCN(CC)CCNC(=O)c1cc(-c2ccc(CN3CCOCC3)cc2)nc2ccccc12 | – | 79.2 | > 80
CCN(CC)CCNC(=O)c1cc(-c2ccoc2)nc2ccccc12 | 81.7 | 122 | 1.5
